Laboratory results: ChEMBL document CHEMBL4321882, “α-Helix-Mimicking Sulfono-γ-AApeptide Inhibitors for p53-MDM2/MDMX Protein-Protein Interactions” (J Med Chem, 2020)
Calls of active or inactive are those of the source. The calls are words filed in the database; no cut-off is given here.

Key:
[1] = biological target: T1, E3 ubiquitin-protein ligase Mdm2 (Homo sapiens, UniProt Q00987); experiment: Binding affinity to human MDM2 expressed in Escherichia coli expression system by using (FITC)-labeled p53 peptide based fluorescence polarization competitive assay
Target sequence in this assay (Q00987 whole entry): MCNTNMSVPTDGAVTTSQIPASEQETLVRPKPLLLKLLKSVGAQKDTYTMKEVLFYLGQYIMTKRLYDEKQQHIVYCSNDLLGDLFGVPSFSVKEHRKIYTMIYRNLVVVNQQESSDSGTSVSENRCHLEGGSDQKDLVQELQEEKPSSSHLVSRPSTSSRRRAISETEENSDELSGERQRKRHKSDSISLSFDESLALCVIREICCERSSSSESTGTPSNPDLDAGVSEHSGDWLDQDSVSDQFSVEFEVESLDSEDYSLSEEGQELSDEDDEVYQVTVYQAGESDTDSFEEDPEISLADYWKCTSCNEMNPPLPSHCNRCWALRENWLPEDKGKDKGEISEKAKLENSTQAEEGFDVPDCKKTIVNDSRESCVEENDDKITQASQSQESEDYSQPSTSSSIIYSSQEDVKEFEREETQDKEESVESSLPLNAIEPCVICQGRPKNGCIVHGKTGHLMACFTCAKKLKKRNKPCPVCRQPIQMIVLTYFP

[2] = Enzymatic stability assessed as pronase (unknown origin)-mediated compound hydrolysis at pH 7.8 at 0.1 mg/ml incubated for 24 hrs by HPLC-MS analysis; assay type: ADME; details: buffer, pH 7.8, 24 h
Summary of the method: (§1)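 Compound (0.1 mg/mL) was incubated with 0.1 mg/mL α-chymotrypsin or pronase in 100 mM ammonium bicarbonate, pH 7.8, at 37 °C for 24 h. Mixtures were concentrated by speed vacuum to remove water and buffer salt. Residual compound was then analysed by HPLC-MS.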

[3] = Enzymatic stability assessed as alpha-chymotrypsin (unknown origin)-mediated compound hydrolysis at pH 7.8 at 0.1 mg/ml incubated for 24 hrs by HPLC-MS analysis; assay type: ADME; details: human, buffer, pH 7.8, 24 h; summary of the method: as §1
Protein Mdm4 = biological target: T2, Protein Mdm4 (Homo sapiens, UniProt O15151); experiment: Binding affinity to MDMX (unknown origin) by using (FITC)-labeled p53 peptide based fluorescence polarization competitive assay
T2 sequence (O15151 whole entry): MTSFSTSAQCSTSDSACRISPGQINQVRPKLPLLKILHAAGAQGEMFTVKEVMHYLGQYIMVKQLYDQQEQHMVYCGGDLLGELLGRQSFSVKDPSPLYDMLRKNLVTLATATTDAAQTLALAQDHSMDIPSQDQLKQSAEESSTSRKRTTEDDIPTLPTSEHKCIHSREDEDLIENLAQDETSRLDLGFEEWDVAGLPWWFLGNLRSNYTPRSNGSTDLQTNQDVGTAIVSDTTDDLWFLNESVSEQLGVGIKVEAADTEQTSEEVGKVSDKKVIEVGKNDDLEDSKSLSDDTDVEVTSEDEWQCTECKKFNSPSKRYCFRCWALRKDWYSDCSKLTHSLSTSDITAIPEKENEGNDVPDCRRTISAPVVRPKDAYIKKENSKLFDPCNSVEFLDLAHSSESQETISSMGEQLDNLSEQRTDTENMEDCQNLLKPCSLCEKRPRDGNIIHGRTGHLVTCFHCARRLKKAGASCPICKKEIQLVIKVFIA

[4] = biological target: T1, E3 ubiquitin-protein ligase Mdm2; experiment: Potency index, ratio of p53 binding affinity to compound binding affinity to human MDM2 (17-125 residues) by NMR spectroscopic analysis
Target sequence in this assay (Q00987 whole entry, looked up): as the sequence (Q00987 whole entry) above

[5] = biological target: Cellular tumor antigen p53 (Homo sapiens) (UniProt P04637); experiment: Activation of p53 in human U2OS cells cotransfected with BP100-luc and CMV-lacZ gene assessed as lacZ gene expression at 30 uM incubated for 18 hrs by p53-dependent luciferase transcriptional activation assay; assay type: cell-based
Summary of the method: (§2)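 U2OS cells stably carrying the p53-responsive BP100-luc reporter and a CMV-lacZ control were seeded at 100,000 per well 24 h before dosing at 30 μM. Lysates were assayed for luciferase and β-gal activity. […] Each value is the average of at least three measurements, with standard deviation.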

[6] = biological target: Cellular tumor antigen p53 (Homo sapiens) (UniProt P04637); experiment: Activation of p53 in human U2OS cells cotransfected with BP100-luc and CMV-lacZ gene assessed as luciferase gene expression at 30 uM incubated for 18 hrs by p53-dependent luciferase transcriptional activation assay; assay type: cell-based; summary of the method: as §2
HCT-116 [7] = experiment: Antiproliferative activity against human HCT116 cells expressing wild-type p53 assessed as reduction in cell viability at 200 uM incubated for 48 hrs by MTT assay
HCT-116 [8] = experiment: Antiproliferative activity against human HCT116 cells harboring p53 deletion mutant assessed as reduction in cell viability at 200 uM incubated for 48 hrs by MTT assay
[9] = biological target: T1, E3 ubiquitin-protein ligase Mdm2; experiment: Binding affinity to human MDM2 (17-125 residues) by NMR spectroscopic analysis
Summary of the method: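 Uniformly 15N/13C-labelled human MDM2 residues 17–125 was analysed free and with ligand. Sensitivity-enhanced 1H–15N HSQC and 3D HNCA spectra were recorded for resonance assignment. Buffer was 50 mM sodium phosphate, 100 NaCl, 1 mM EDTA, 0.02% sodium azide and 2 mM DTT, pH 6.8, with 10% D2O.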
Target sequence in this assay (Q00987 whole entry, looked up): as the sequence (Q00987 whole entry) above

[10] = biological target: T1, E3 ubiquitin-protein ligase Mdm2; experiment: Potency index, ratio of p53 IC50 to test compound IC50 for binding affinity to human MDM2 expressed in Escherichia coli expression system by using (FITC)-labeled p53 peptide based fluorescence polarization competitive assay
Target sequence in this assay (Q00987 whole entry, looked up): as the sequence (Q00987 whole entry) above

[11] = biological target: T3, Tumour suppressor p53/oncoprotein Mdm2 (Homo sapiens) (UniProt P04637+Q00987); experiment: Inhibition of MDM2/p53 interaction in human U2OS cells assessed as increase in MDM2 level at 30 uM incubated for 16 hrs by Western blot analysis; assay type: cell-based
Summary of the method: (§3)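 Exponentially growing U2OS cells were treated at 30 μM for 16 h, then lysed in RIPA with 1 mM PMSF and protease inhibitors. Lysates were resolved by SDS-PAGE and blotted. Blots were blocked in PBS with 5% milk and 0.1% Tween 20.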

[12] = biological target: T3, Tumour suppressor p53/oncoprotein Mdm2 (Homo sapiens); experiment: Inhibition of MDM2/p53 interaction in human U2OS cells assessed as increase in p21 level at 30 uM incubated for 16 hrs by Western blot analysis; assay type: cell-based; summary of the method: as §3
[13] = biological target: T3, Tumour suppressor p53/oncoprotein Mdm2 (Homo sapiens); experiment: Inhibition of MDM2/p53 interaction in human U2OS cells assessed as increase in p53 level at 30 uM incubated for 16 hrs by Western blot analysis; assay type: cell-based; summary of the method: as §3

Cellular tumor antigen p53 (Homo sapiens), sequence (P04637 whole entry, looked up): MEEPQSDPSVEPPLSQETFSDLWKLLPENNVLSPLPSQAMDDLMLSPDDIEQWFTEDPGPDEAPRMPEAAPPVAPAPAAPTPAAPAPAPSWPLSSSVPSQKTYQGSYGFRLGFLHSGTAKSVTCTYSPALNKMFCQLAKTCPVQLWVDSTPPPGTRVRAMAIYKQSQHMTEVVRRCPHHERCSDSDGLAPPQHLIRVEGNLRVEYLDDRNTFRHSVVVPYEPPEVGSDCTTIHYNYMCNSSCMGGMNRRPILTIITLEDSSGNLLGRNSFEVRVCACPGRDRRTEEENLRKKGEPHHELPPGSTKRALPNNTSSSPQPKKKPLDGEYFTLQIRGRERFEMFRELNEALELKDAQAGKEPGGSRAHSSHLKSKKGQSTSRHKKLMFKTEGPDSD
T3 sequence (P04637 whole entry, looked up): as above
T3 sequence (Q00987 whole entry, looked up): as the sequence (Q00987 whole entry) above

Row | SMILES | Stability [2] | Stability [3] | IC50 (Protein Mdm4) | Kd (Protein Mdm4) | Ratio [4] | Activity [5] | Activity [6] | Kd [1] | IC50 ([1]; read-out: IC50) | Activity [9] | Ratio IC50 [10] | inhibition [11] | inhibition [12] | inhibition [13] | IC50 [1] | inhibition (HCT-116 [7]) | Activity (HCT-116 [8])
1 | CC(=O)N[C@@H](CC(C)C)CN(CC(=O)N[C@@H](Cc1ccccc1)CN(CC(=O)N[C@@H](CCC(=O)O)CN(CC(=O)N[C@@H](C)CN(CC(=O)N[C@@H](CCCCN)CN(CC(=O)N[C@@H](CC(C)C)CN(CC(=O)N[C@@H](C)CN(CC(N)=O)S(C)(=O)=O)S(=O)(=O)CC(C)C)S(C)(=O)=O)S(C)(=O)=O)S(C)(=O)=O)S(C)(=O)=O)S(=O)(=O)c1ccc(Cl)cc1 |  |  |  |  |  |  |  |  |  |  |  |  |  |  | Not Active |  | 
2 | CC(=O)N[C@@H](CC(C)C)CN(CC(=O)N[C@@H](Cc1ccccc1)CN(CC(=O)N[C@@H](CCC(=O)O)CN(CC(=O)N[C@@H](Cc1c[nH]c2ccccc12)CN(CC(=O)N[C@@H](CCCCN)CN(CC(=O)N[C@@H](CC(C)C)CN(CC(=O)N[C@@H](C)CN(CC(N)=O)S(C)(=O)=O)S(=O)(=O)CC(C)C)S(C)(=O)=O)S(C)(=O)=O)S(C)(=O)=O)S(C)(=O)=O)S(=O)(=O)c1ccc(Cl)cc1 | Stable | Stable | 6000 nM | 370 nM |  | inactive | Active | 57 nM | 2800 nM |  | 1.5 |  |  |  |  |  | 
3 | CC(=O)N[C@@H](CC(C)C)CN(CC(=O)N[C@@H](Cc1ccccc1)CN(CC(=O)N[C@@H](CCC(=O)O)CN1CC(=O)N[C@@H](Cc2c[nH]c3ccccc23)CN(S(C)(=O)=O)CC(=O)N[C@@H](CCCCN)CN(CC(=O)N[C@@H](CC(C)C)CN(CC(=O)N[C@@H](C)CN(CC(N)=O)S(C)(=O)=O)S(=O)(=O)CC(C)C)S(=O)(=O)CC/C=C/CCCCS1(=O)=O)S(C)(=O)=O)S(=O)(=O)c1ccc(Cl)cc1 | Stable | Stable | 6600 nM |  |  |  | 25% |  | 3600 nM |  |  | Active | Active | Active |  |  | 
4 | CC(=O)N[C@@H](CC(C)C)CN(CC(=O)N[C@@H](Cc1ccccc1)CN(CC(=O)N[C@@H](CCC(=O)O)CN1CC(=O)N[C@@H](Cc2c[nH]c3ccccc23)CN(S(C)(=O)=O)CC(=O)N[C@@H](CCCCN)CN(CC(=O)N[C@@H](CC(C)C)CN(CC(=O)N[C@@H](C)CN(CC(N)=O)S(C)(=O)=O)S(=O)(=O)CC(C)C)S(=O)(=O)CCCC/C=C/CCCCS1(=O)=O)S(C)(=O)=O)S(=O)(=O)c1ccc(Cl)cc1 | Stable | Stable | 3900 nM |  |  |  | 70% |  | 1900 nM |  |  | Active | Active | Active |  | Active | Active

Continued, in another order:

Row | Stability [2] | Stability [3] | IC50 (Protein Mdm4) | Kd (Protein Mdm4) | Ratio [4] | Activity [5] | Activity [6] | Kd [1] | IC50 ([1]; read-out: IC50) | Activity [9] | Ratio IC50 [10] | inhibition [11] | inhibition [12] | inhibition [13] | SMILES | IC50 [1] | inhibition (HCT-116 [7]) | Activity (HCT-116 [8])
5 | Stable | Stable | 3600 nM | 221 nM | 10 | inactive | Active | 26 nM | 891 nM | Active |  |  |  |  | CC(=O)N[C@@H](CC(C)C)CN(CC(=O)N[C@@H](Cc1ccccc1)CN(CC(=O)N[C@@H](CCC(=O)O)CN(CC(=O)N[C@@H](Cc1c[nH]c2ccccc12)CN(CC(=O)N[C@@H](CCCCN)CN(CC(=O)N[C@@H](CC1CCC1)CN(CC(=O)N[C@@H](C)CN(CC(N)=O)S(C)(=O)=O)S(=O)(=O)CC(C)C)S(C)(=O)=O)S(C)(=O)=O)S(C)(=O)=O)S(C)(=O)=O)S(=O)(=O)c1ccc(Cl)cc1 |  | Active | Active
6 | Stable | Stable |  |  |  |  |  |  |  |  |  |  |  |  | CC(=O)N[C@@H](CC(C)C)CN(CC(=O)N[C@@H](Cc1ccccc1)CN(CC(=O)N[C@@H](CCC(=O)O)CN(CC(=O)N[C@@H](Cc1c[nH]c2ccccc12)CN(CC(=O)N[C@@H](CCCCN)CN(CC(=O)N[C@@H](CC1CCCCC1)CN(CC(=O)N[C@@H](C)CN(CC(N)=O)S(C)(=O)=O)S(=O)(=O)CC(C)C)S(C)(=O)=O)S(C)(=O)=O)S(C)(=O)=O)S(C)(=O)=O)S(=O)(=O)c1ccc(Cl)cc1 |  |  | 
